Measurements published in ChEMBL document CHEMBL4808182, “Discovery of the Soluble Guanylate Cyclase Activator Runcaciguat (BAY 1101042)” (J Med Chem, 2021).
Active and inactive are the calls of the source. The calls are words filed in the database; no cut-off is given here.

Columns and labels:
[1] = molecular target: T1, Guanylate cyclase soluble subunit alpha-1 (Rattus norvegicus) (UniProt P19686); test: Activation of recombinant rat sGC alpha1 subunit expressed in CHO cells assessed as induction of [32P-cGMP] formation using alpha-[32P-GTP] as substrate measured after 6 mins by luminescence assay; assay type: cell-based; details: filed as activator
T1 sequence (whole entry): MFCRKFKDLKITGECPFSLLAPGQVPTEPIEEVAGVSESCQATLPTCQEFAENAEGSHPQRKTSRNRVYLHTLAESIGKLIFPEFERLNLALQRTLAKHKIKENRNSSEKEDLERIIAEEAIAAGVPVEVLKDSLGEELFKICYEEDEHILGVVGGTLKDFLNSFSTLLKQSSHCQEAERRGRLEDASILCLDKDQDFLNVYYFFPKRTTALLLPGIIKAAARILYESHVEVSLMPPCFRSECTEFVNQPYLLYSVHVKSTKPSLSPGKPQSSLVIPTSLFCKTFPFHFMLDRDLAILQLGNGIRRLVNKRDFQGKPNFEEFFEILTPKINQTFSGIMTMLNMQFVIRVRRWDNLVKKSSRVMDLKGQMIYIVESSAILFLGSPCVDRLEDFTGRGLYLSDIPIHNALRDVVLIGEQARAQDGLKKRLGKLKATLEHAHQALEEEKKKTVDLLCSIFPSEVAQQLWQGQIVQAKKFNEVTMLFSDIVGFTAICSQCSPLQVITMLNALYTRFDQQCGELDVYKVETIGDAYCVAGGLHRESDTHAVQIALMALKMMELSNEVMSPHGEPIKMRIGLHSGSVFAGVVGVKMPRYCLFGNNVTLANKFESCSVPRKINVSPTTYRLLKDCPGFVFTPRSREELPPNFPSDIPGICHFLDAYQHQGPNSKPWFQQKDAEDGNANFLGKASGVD

[2] = Activation of recombinant rat sGC expressed in CHO cells by luminescence assay; assay type: cell-based; details: CHO
Method in brief: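 Stable CHO reporter cell line overexpressing rat sGC; cGMP formation read as luminescence. EC50 from concentration–response. MEC taken as lowest concentration giving at least threefold increase in basal luminescence.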

CHO = test: Activation of recombinant rat sGC expressed in CHO cells in presence of NO-donor S-nitroso N-acetyL-penicillamine by luminescence assay; assay type: cell-based; details: filed as activator
Method in brief: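 Rat sGC-overexpressing CHO reporter cells were treated with test compound combined with NO donor SNAP, and the luminescence signal was read.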

[3] = Blood clearance in Wistar rat at 0.3 mg/kg, iv measured up to 24 hrs by LC-MS analysis; assay type: ADME, organism-based; details: whole blood
Method in brief: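 Rats dosed iv at 0.3 mg/kg; blood clearance determined.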

[4] = Oral bioavailability in Wistar rat at 0.3 mg/kg measured up to 24 hrs by LC-MS analysis; assay type: ADME, organism-based; details: in vivo
[5] = Volume of distribution at steady state in Beagle dog at 0.3 mg/kg, iv measured up to 24 hrs by LC-MS analysis; assay type: ADME, organism-based, Canis lupus familiaris; details: in vivo, read-out: Vdss
[6] = Volume of distribution at steady state in cynomolgus monkey at 0.1 mg/kg, iv measured up to 24 hrs by LC-MS analysis; assay type: ADME, organism-based, Macaca fascicularis; details: in vivo, read-out: Vdss
[7] = Blood clerance in cynomolgus monkey at 0.1 mg/kg, iv measured up to 24 hrs by LC-MS analysis; assay type: ADME, organism-based, Macaca fascicularis; details: whole blood
Saphenous artery = test: Vasorelaxant activity in Chinchilla rabbit saphenous artery assessed as inhibition of phenylephrine-induced contractions; assay type: functional, tissue-based; details: Oryctolagus cuniculus
Heart [8] = test: Reduction in coronary perfusion pressure in heart isolated from Wistar rat; assay type: functional, tissue-based; details: dose 0.01-10 µM
Method in brief: (§1)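 Rat hearts in Langendorff perfusion were exposed to 10 nM–10 μM. Coronary perfusion pressure, heart rate, LVDP and +dp/dt were recorded.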

Heart [9] = test: Reduction in coronary perfusion pressure in heart isolated from Wistar rat at highest concentration relative to control; assay type: functional; parameters: scale not given: the % may be the effect or the level left; method in brief: as §1
Rattus norvegicus [10] = organism: Rattus norvegicus; test: Effect on heart rate in Wistar rat; assay type: functional; method in brief: as §1
Rattus norvegicus [11] = organism: Rattus norvegicus; test: Effect on left ventricular diastolic pressure in Wistar rat; assay type: functional; method in brief: as §1
Rattus norvegicus [12] = test: Reduction in blood pressure in normotensive Wistar rat at 10 mg/kg, po by radiotelemetry relative to control; assay type: functional; parameters: scale not given: the % may be the effect or the level left
Method in brief: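 Conscious normotensive rats with telemetric implants received oral doses of 1, 3 or 10 mg/kg. Mean arterial pressure and heart rate were recorded continuously beyond 24 h.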

Rattus norvegicus [13] = test: Increase in heart rate in spontaneous hypertensive Wistar rat at 0.1 to 3 mg/kg, po by radiotelemetry relative to control; assay type: functional; details: dose 0.1-3 mg/kg
Method in brief: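 Spontaneously hypertensive rats were given single oral doses of 0.1–3.0 mg/kg. Mean arterial pressure and heart rate were monitored for at least 24 h post dose, as % change.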

Rattus norvegicus [14] = test: In vivo activation of sGC in po dosed renin-transgenic rat carrying [RenTG(mRRen2)27] gene assessed as decrease in mortality pretreated with NO-synthase inhibitor L-NAME followed by compound administration twice daily for 21 days and measured on day 1, 8 and 15; assay type: functional, organism-based; details: dose 1-10 mg/kg, time 21.0 day
Method in brief: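 L-NAME-treated renin transgenic rats were dosed at 1, 3 or 10 mg/kg BID, with placebo controls (n = 24 placebo, 18 per dose). Mortality was recorded.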

Rattus norvegicus [15] = test: Cardioprotective activity in renin-transgenic rat carrying [[…]] gene assessed as reduction in heart hypertrophy at 1 to 10 mg/kg, po bid for 21 days; assay type: functional, organism-based; details: dose 1-10 mg/kg, time 21.0 day
[16] = Induction of CYP3A4 in human hepatocytes using phenacetin as substrate incubated for 60 mins by LC-MS/MS analysis; details: 1 h

- MEC [1]: 1.8 nM
- EC50 [2]: 11.2 nM
- clearance [3]: 3.5 mL/min/kg
- bioavailability [4]: 95%
- Vd [5]: 2.8 L/kg
- Vd [6]: 1.4 L/kg
- clearance [7]: 2.67 mL/min/kg
- IC50 (Saphenous artery): 199 nM
- Activity [16]: 256 nM
Structure (SMILES): C[C@H]([C@H](C(=O)Nc1cc([C@@H](CC(=O)O)C2CC2)ccc1Cl)c1ccc(Cl)cc1)C(F)(F)F [RUNCACIGUAT]
- Activity (CHO): Active
- Activity (Heart [8]): Dose-Dependent Effect
- Activity (Heart [9]): 45%
- Activity (Rattus norvegicus [10]): inactive
- Activity (Rattus norvegicus [11]): inactive
- Activity (Rattus norvegicus [12]): <=15%
- Activity (Rattus norvegicus [13]): <=20%
- Activity (Rattus norvegicus [14]): Dose-Dependent Effect
- Activity (Rattus norvegicus [15]): Active
